# This is a sample that favours compounds with a hit; in the whole collection about 1.5% have one here.
# p97 inhibitor: human p97 ATPase inhibition; P55072; recombinant p97 ATPase, Kinase-Glo ATP luminescence, 3 h; inhibition, % at 8 µM; hit rate 0.42% among 220,000; AID 1481; in the data active = inhibition above about 15%;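 also: 0% = DMSO vehicle and 100% = wells lacking enzyme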
# PKD1 kinase inh: PKD1 (human) kinase inhibition. Q15139. PKD1 kinase fluorescence polarization assay. inhibition, % (no concentration beside the values). hit rate 0.056% among 200,000; in the data active = inhibition above about 50%
# Hsp70 activator: transcriptional activators of Hsp70; HeLa Hsp70 promoter luciferase reporter, luminescence; scaled: vehicle 0, proteasome-inhibitor control 100%; activation, % at 10 µM; hit rate 0.04% among 200,000; AID 1203;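 active = activation above the mean across all tested compounds plus 3 SD, cutoff set per campaign, cut at about 5.5% in these data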;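 also: 100% = MG132 at 30 µM as the positive control and 0% = DMSO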
# PP5 inh: PP5 (human) phosphatase inhibition; P53041; purified PP5c, OMFP substrate fluorescence; inhibition, % at 6.7 µM; hit rate 0.18% among 320,000; AID 1987;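 active = inhibition above the campaign's mean inhibition across all tested compounds plus 3 SD, cut at about 9.5% in these data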;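 also: 0% = DMSO only and 100% = 100 µM cantharidin control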
# PP1 inh: blocks human PP1-alpha phosphatase, a PP5 counter-screen. P62136. purified PP1alpha, OMFP fluorescence. inhibition, % at 6.7 µM. hit rate 0.9% among 320,000. AID 2235;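 active = inhibition above the mean inhibition of all tested compounds plus 3 SD, computed separately for each screening campaign, cut at about 15% in these data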
# Target sequence (P62136 whole entry, looked up): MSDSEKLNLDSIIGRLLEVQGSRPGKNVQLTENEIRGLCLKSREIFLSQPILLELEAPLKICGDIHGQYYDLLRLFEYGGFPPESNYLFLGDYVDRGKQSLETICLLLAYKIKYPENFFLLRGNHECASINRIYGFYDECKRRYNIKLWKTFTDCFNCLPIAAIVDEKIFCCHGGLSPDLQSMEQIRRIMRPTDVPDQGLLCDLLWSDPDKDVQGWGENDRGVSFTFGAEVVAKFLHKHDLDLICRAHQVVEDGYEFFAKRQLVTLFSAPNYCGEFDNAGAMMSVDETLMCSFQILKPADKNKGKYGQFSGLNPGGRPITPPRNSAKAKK
# RBBP9 inh: blocks human serine hydrolase RBBP9; recombinant RBBP9, FP-Rh probe fluorescence polarization; hit rate 0.2% among 220,000; inhibition, % at 7.94 µM; AID 1515;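 active = inhibition above the campaign mean of all tested compounds plus 3 SD, cut at about 14% in these data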;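 also: plate controls were DMSO wells with RBBP9 for no effect and wells lacking RBBP9 protein for full effect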
# Target sequence (O75884 whole entry, looked up): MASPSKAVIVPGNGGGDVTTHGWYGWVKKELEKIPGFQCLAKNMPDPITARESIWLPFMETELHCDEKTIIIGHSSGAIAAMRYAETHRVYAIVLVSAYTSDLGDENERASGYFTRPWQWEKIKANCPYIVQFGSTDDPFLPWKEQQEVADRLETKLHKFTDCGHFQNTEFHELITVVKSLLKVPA
#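 System: RBBP9 protein | Quantity: 2.5 µM RBBP9 dispensing solution, before mixing | Reagent: FP-Rh probe, 375 nM dispensing solution | Timing: Enzyme-compound preincubation 30 min, then probe labeling 45 min, 25 °C | Measured by: Fluorescence polarization | Read-out: % inhibition | Replication: One well per compound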
# The depositor's hits bear a star; nt = not tested or not shown; ! = not confirmed by another sample.
SMILES,p97 inhibitor,PKD1 kinase inh,Hsp70 activator,PP5 inh,PP1 inh,RBBP9 inh
CCCCNc1nc(N)ncc1[N+](=O)[O-],15*,nt,nt,-6,4,-7
COc1ccc(-c2cc(C(F)(F)F)n3nc(C(=O)Nc4c(C)n(C)n(-c5ccccc5)c4=O)cc3n2)cc1,17*,-2,0,nt,nt,2
CC(=O)Oc1ccc(C(c2ccc(OC(C)=O)cc2)c2ccccn2)cc1,0,-3,0,1,-6,25*
Cc1ccc2nc(-c3ccc(NC(=O)COC(=O)c4ccco4)cc3)sc2c1,0,-9,0,1,3,-6
COc1ccc(C2C(C#N)=C3NC(=O)c4c(sc5c4CCCCC5)N3C3=C2C(=O)CC(C)(C)C3)cc1 (stereo unspecified),1,-1,0,1,16*,-8
O=c1[nH]c(C2CCN(S(=O)(=O)/C=C/c3ccccc3)CC2)nc2c1nnn2Cc1ccccc1,nt,nt,nt,2,15*,nt
Cc1nonc1NC(=O)CSc1nc2ccccc2[nH]1,0,0,0,0,-2,-6
C=CCn1c(C)cc(C(=O)CSc2nnc(NCc3ccccc3)s2)c1C,3,-13,0,12*,4,-13
Cc1ccc(C(=O)Nc2ccccc2C(=O)O)cc1S(=O)(=O)Nc1ccc(Br)cc1,nt,nt,nt,4,16*,nt
O=C1c2cc(CO)cc(O)c2C(=O)c2c(O[C@@H]3OC(CO)[C@@H](O)[C@@H](O)[C@@H]3O)cccc21 (stereo partly specified),nt,nt,nt,5,2,nt
CSc1ncc(OCc2ccccc2)c(=O)[nH]1,7,nt,nt,0,-4,-4
CCOC(=O)c1c(CN(C)C)n(C)c2c(O)c(N=NC(N)=O)c3ccc(Br)cc3c12,nt,nt,nt,9,17*,nt
CCOc1ccccc1N1CCN(C(=O)CN2C(=O)NC3(CCCC3)C2=O)CC1,nt,nt,nt,0,0,nt
COc1ccc(CCC(=O)NCCS(=O)(=O)N2CCN(c3ccccc3OC)CC2)cc1,nt,nt,nt,2,-2,nt
COc1ccc(OC)c(NC(=O)C2CCCN(S(=O)(=O)c3c(C)noc3C)C2)c1 (stereo unspecified),2,7,0,0,1,-1
O=c1cc(O)nc(SCc2ccccc2)n1-c1ccccc1,4,5,0,-1,17*!,-3
O=C(N/N=C/c1cccc([N+](=O)[O-])c1O)C(O)(c1ccccc1)c1ccccc1,nt,nt,nt,1,14,nt
NC(=O)CC[C@@H]1NC(=O)[C@H](CO)NC(=O)c2cc([N+](=O)[O-])cc(I)c2NCCC[C@@H](C(N)=O)NC(=O)[C@H](Cc2ccc(O)cc2)NC1=O,18*,3,0,-1,-3,-10
Cc1ccc(OCCCN2C(=O)C(=O)c3cc(C)ccc32)cc1,1,-1,0,3,17*,2
CC(OC(=O)c1ccc(OCC2CCCO2)cc1)C(=O)N(C)Cc1ccccc1 (stereo unspecified),nt,nt,nt,-2,0,nt
CCc1ccc(NC(=O)C2CCN(S(=O)(=O)c3cccs3)CC2)cc1,nt,nt,nt,4,1,nt
CC(SC1=NCCS1)C(=O)Nc1nnc(-c2ccc(Cl)cc2)s1 (stereo unspecified),-3,2,0,1,2,-6
Cc1nnc(NC(=O)C2CCCC2)s1,nt,nt,nt,0,-1,nt
CC(C)c1ccccc1NC(=O)COc1ccc2c(=O)c(Oc3ccc4ccccc4c3)coc2c1,2,9,0,4,18*,-6
O=C(CSc1nnc(SCc2cccc3ccccc23)s1)N/N=C/C=C/c1ccccc1[N+](=O)[O-],4,-8,0,1,16*,-6
SMILES,p97 inhibitor,PKD1 kinase inh,Hsp70 activator,PP5 inh,PP1 inh,RBBP9 inh
CCCCCOC(=O)CSc1nnc(-c2ccccc2)c(=O)[nH]1,5,-19,0,-1,-5,0
C=CCn1c(COc2ccccc2F)nnc1SCC(=O)NC(=O)NCc1ccco1,1,-6,0,2,2,-5
CCOc1ccc(CN2CCNC(=O)C2CC(=O)NCCN2CCOC2=O)cc1 (stereo unspecified),nt,nt,nt,3,-7,nt
COC(=O)c1c(NC(=O)C2CC=CCC2C(=O)O)sc2c1CCCCC2 (stereo unspecified),nt,nt,nt,0,-1,nt
CCOC(=O)c1cc(=O)n2nc(-c3ccccc3F)nc2s1,16*,12,0,0,2,12
N=c1c2c(-c3ccccc3)c(-c3ccccc3)n(Cc3ccccc3)c2ncn1CCCn1ccnc1,0,1,0,2,15*,-7
CC(C)NC(=O)c1cccc2c1-c1ccccc1C2=O,nt,nt,nt,-1,-1,nt
Cc1ccc(OCC(=O)Nc2cc(NC(=O)COc3ccc(C)c(C)c3)cc(C(=O)O)c2)cc1C,nt,nt,nt,5,16*,nt
COc1ccc(NC(=O)/C(C#N)=C\C=C\c2ccco2)cc1,-4,4,0,2,2,-13
COc1ccc(/C(O)=C2/C(=O)C(=O)N(c3ccccn3)C2c2ccc(OC)c(OC)c2)cc1 (stereo unspecified),3,nt,nt,1,0,-2
CCc1ccc(N2CC(C(=O)OCC(=O)NNC(=O)c3ccccc3)CC2=O)cc1 (stereo unspecified),nt,nt,nt,-1,-4,nt
CCOC(=O)c1ccccc1NC(=O)COC(=O)CSc1ccccc1,nt,nt,nt,3,-3,nt
Cc1ccccc1C(=O)Nc1nnc(CC(=O)N/N=C/c2cn(Cc3ccccc3)c3ccccc23)s1,-2,nt,nt,0,15*,-3
CCc1ccc(NC(=O)C(=O)NNC(=O)c2cccc(OC)c2)cc1,nt,nt,nt,1,-1,nt
CC1CC(c2ccccc2)n2nc(NC(=O)CCc3ccccc3)nc2N1 (stereo unspecified),4,-4,0,2,18*,5
COc1cccc(CCc2nnc(CCC(=O)N3CCN(Cc4ccccn4)CC3)o2)c1,-1,-7,0,0,-7,-7
Oc1ccc(N=Nc2ccc3c(c2)OCCO3)c2ncccc12,4,nt,nt,3,16*,-1
CCc1ccc2nc(N(CCCN(C)C)C(=O)c3ccc(S(=O)(=O)N4CCc5ccccc5C4)cc3)sc2c1,nt,nt,nt,2,17*,nt
CC(C)N1CCc2c(sc(NC(=O)c3nc4ccccc4s3)c2C(N)=O)C1,11,-4,0,1,3,-1
CCc1ccc(OCCCCN(C)Cc2ccccc2)cc1,nt,nt,nt,3,5,nt
N#Cc1cc(Oc2cccc3cccnc23)c(-n2nnc3ccccc32)cc1C#N,6,7,0,6,16*,9
CN(C)CCN(Cc1ccccc1)C(=O)[C@H](Cc1ccccc1)N1C(=O)c2ccccc2C1=O,nt,nt,nt,0,0,nt
CCCCn1cnc2c(c(-c3ccccc3)c(-c3ccccc3)n2Cc2ccco2)c1=N,11,nt,nt,1,4,-4
